The source made the active and inactive calls. The rule behind the calls is not given here.
Legend:
[1] = target: Mediator of RNA polymerase II transcription subunit 23 (Homo sapiens); test: Inhibition of ESX-Med23 interaction assessed as binding affinity to Med23 (352-625) by fluorescence polarization
[2] = target: T1, ETS-related transcription factor Elf-3/Vitamin D3 receptor-interacting protein (ESX/MED23) (Homo sapiens) (UniProt Q9ULK4+P78545); test: Inhibition of ESX-Med23 interaction in human BT474 cells assessed as down regulation of ErbB2 expression up to 50 uM by Western blotting; format: cell-based; details: BT-474
T1 sequence (P78545 whole entry, looked up): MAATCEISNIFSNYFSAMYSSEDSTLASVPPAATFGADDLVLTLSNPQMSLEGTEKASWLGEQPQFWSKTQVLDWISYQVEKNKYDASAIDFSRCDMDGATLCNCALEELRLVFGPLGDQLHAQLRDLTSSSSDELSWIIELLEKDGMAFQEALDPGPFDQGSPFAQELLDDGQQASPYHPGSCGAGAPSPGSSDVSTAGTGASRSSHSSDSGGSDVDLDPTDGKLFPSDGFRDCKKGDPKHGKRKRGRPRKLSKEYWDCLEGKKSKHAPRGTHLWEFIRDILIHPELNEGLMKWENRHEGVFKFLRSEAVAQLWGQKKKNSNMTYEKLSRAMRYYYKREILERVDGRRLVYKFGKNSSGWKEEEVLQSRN
T1 sequence (Q9ULK4 whole entry, looked up): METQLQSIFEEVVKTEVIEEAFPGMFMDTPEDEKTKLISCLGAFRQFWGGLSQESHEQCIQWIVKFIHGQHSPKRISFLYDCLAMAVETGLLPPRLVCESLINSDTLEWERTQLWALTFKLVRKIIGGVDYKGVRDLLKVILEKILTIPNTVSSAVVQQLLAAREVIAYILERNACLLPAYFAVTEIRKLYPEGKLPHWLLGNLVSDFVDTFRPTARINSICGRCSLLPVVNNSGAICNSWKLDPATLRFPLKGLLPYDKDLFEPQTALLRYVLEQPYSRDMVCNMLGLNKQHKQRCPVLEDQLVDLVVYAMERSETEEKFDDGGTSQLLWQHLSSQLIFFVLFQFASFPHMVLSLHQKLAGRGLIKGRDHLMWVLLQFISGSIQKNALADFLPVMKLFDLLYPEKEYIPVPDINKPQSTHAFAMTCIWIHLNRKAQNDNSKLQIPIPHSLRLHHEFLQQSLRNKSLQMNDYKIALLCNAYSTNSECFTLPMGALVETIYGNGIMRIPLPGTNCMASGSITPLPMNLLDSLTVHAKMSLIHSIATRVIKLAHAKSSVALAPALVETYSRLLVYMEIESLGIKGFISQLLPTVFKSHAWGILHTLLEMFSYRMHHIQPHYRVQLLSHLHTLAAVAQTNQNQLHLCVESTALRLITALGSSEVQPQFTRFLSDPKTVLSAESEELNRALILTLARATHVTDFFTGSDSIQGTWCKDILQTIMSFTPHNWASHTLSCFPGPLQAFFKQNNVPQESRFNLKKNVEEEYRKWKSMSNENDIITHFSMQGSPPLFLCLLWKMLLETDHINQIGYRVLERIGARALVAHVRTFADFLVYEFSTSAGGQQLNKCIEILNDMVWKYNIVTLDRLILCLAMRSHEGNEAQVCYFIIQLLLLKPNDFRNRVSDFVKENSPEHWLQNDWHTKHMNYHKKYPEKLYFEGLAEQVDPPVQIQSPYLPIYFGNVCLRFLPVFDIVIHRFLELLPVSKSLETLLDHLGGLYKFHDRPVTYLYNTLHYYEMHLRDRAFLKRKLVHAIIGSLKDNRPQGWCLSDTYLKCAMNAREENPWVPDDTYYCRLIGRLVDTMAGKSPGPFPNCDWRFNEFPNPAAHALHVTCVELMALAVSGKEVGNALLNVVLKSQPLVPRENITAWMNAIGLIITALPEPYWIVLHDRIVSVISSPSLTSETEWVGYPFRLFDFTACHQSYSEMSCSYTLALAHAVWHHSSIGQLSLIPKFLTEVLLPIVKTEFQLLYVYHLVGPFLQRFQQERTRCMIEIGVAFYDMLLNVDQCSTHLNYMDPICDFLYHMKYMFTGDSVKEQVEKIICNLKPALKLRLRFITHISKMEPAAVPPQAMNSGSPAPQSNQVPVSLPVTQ

[3] = target: T1, ETS-related transcription factor Elf-3/Vitamin D3 receptor-interacting protein (ESX/MED23) (Homo sapiens); test: Inhibition of ESX-Med23 interaction in human SK-BR-3 cells assessed as down regulation of ErbB2 expression at 25 uM by Western blotting; format: cell-based
Summary of the method: (§1)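 SkBr3 cells treated 6 h with compound in DMSO at 0.625–50 μM (comparator 10, 50 μM), DMSO control; ErbB2 protein level by Western blot.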

SK-BR-3 = test: Cytotoxicity against human SK-BR-3 cells after 24 hrs by WST-1 assay; format: functional, cell-based
[4] = target: T1, ETS-related transcription factor Elf-3/Vitamin D3 receptor-interacting protein (ESX/MED23) (Homo sapiens); test: Inhibition of ESX-Med23 interaction in human BT474 cells assessed as down regulation of ErbB2 expression after 24 hrs by Western blotting; format: cell-based; details: BT-474
[5] = target: T1, ETS-related transcription factor Elf-3/Vitamin D3 receptor-interacting protein (ESX/MED23) (Homo sapiens); test: Inhibition of ESX-Med23 interaction in human BT474 cells assessed as reduction in ErbB2 mRNA level after 6 hrs by qPCR relative to control; format: cell-based; details: BT-474
Summary of the method: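 BT-474 cells given compound in DMSO at 10 μM for 6 h; ErbB2 mRNA quantified by qPCR, normalized to GAPDH and expressed relative to DMSO; average of 16 experiments each in quadruplicate, s.e.m., Student's t-test.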

[6] = target: T1, ETS-related transcription factor Elf-3/Vitamin D3 receptor-interacting protein (ESX/MED23) (Homo sapiens); test: Inhibition of ESX-Med23 interaction in human SK-BR-3 cells assessed as down regulation of ErbB2 expression by Western blotting; format: cell-based
Summary of the method: as §1

MCF7 = test: Cytotoxicity against human MCF7 cells after 24 hrs by WST-1 assay; format: functional, cell-based; details: MCF7, 24 h
CAL-27 = test: Cytotoxicity against human CAL27 cells; format: functional, cell-based
SCC-25 = test: Cytotoxicity against human SCC25 cells; format: functional, cell-based
SCC-15 = test: Cytotoxicity against human SCC15 cells; format: functional, cell-based

**Q.** For `CC(C)C[C@]1(CCO)C[C@H](CNC(=S)Nc2ccc(-c3c4ccc(=O)cc-4oc4cc(O)ccc34)c(C(=O)O)c2)ON1Cc1ccc2ccccc2c1`, which Kd [1] is on record?
**A.** Its Kd is 1 µM.

**Q.** With `CC(C)C[C@]1(CCO)C[C@H](CN=[N+]=[N-])ON1Cc1ccccc1` as the compound, how does the Activity [2] read?
**A.** The Activity was “inactive”.

**Q.** And the Activity [3]?
**A.** The Activity was “Active”.

**Q.** And the Activity (SK-BR-3)?
**A.** Its Activity is “inactive”.

**Q.** For `CC(C)C[C@]1(CCO)C[C@H](CNC(=S)Nc2ccc(-c3c4ccc(=O)cc-4oc4cc(O)ccc34)c(C(=O)O)c2)ON1Cc1ccc(-c2ccccc2)cc1`, which Kd [1] is on record?
**A.** Its Kd is 0.62 µM.

**Q.** For `CC(C)C[C@]1(CCO)C[C@H](CNC(=S)Nc2ccc(-c3c4ccc(=O)cc-4oc4cc(O)ccc34)c(C(=O)O)c2)ON1Cc1ccc(C(F)(F)F)cc1`, which Kd [1] is on record?
**A.** Its Kd is 0.59 µM.

**Q.** How did the Activity [4] turn out when `CC(C)C[C@]1(CCO)C[C@H](CN=[N+]=[N-])ON1Cc1ccc(C(F)(F)F)cc1` was run?
**A.** Its Activity is “Dose-dependent effect”.

**Q.** How did the Activity [4] turn out when `CC(C)C[C@]1(CCO)C[C@H](CN=[N+]=[N-])ON1Cc1ccc2ccccc2c1` was run?
**A.** The Activity was “Dose-dependent effect”.

**Q.** Which Activity [4] does the source give for `CC(C)C[C@]1(CCO)C[C@H](CN=[N+]=[N-])ON1Cc1ccc(-c2ccccc2)cc1` here?
**A.** The Activity was “Dose-dependent effect”.

**Q.** And the Activity [5]?
**A.** Its Activity is “Active”.

**Q.** And the Activity [6]?
**A.** Its Activity is “Active”.

**Q.** And the IC50 (SK-BR-3; SK-BR-3, 24 h)?
**A.** Its IC50 is 14 µM.

**Q.** What about the IC50 (MCF7) of the same compound?
**A.** Its IC50 is 27 µM.

**Q.** And the IC50 (CAL-27)?
**A.** Its IC50 is 21.8 µM.

**Q.** And the IC50 (SCC-25)?
**A.** The IC50 was 19.8 µM.

**Q.** And the IC50 (SCC-15)?
**A.** The IC50 was 19.2 µM.

**Q.** With `CC(C)C[C@]1(CCO)C[C@H](CNC(=S)Nc2ccc(-c3c4ccc(=O)cc-4oc4cc(O)ccc34)c(C(=O)O)c2)ON1Cc1ccccc1` as the compound, how does the Kd [1] read?
**A.** Its Kd is 5.9 µM.
